The subject of data set [1] is LNCaP. The data set is described as follows: Cytotoxicity against human LNCAP cells after 72 hrs by alamar blue assay. The data set is classed as functional, cell-based. Summed up: (§1)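 Screened across a human panel: A549 lung adenocarcinoma, HeLa cervical adenocarcinoma, MCF-7 breast, LNCaP and PC3 prostate, plus non-cancer HEK 293 embryonic kidney and NFF neonatal foreskin fibroblasts. IC50 reported as mean ± SD of two independent experiments.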
(The colour change of resazurin is a common sign of viable cells or microbes.)

Data set [2] has as its system MCF7. Put plainly: Cytotoxicity against human MCF7 cells after 72 hrs by alamar blue assay. The data set is classed as functional, cell-based. Conditions: MCF7, 72 h. Summed up: as §1
For data set [3], the system named is HeLa. The data set is described as follows: Cytotoxicity against human HeLa cells after 72 hrs by alamar blue assay. It is filed as functional, cell-based. Summed up: as §1
The nature of data set [4]: Cytotoxicity against HEK cells after 72 hrs by alamar blue assay. It is filed as cell-based. Conditions: Homo sapiens, HEK293, 72 h. In a few lines:
as §1

Data set [5] has as its system A549. Put plainly: Cytotoxicity against human A549 cells after 72 hrs by alamar blue assay. The data set is classed as functional, cell-based. Conditions: A549, 72 h. In a few lines:
as §1

Data set [6] deals with NFF. Put plainly: Cytotoxicity against human NFF after 72 hrs by alamar blue assay. The data set is classed as cell-based. In a few lines:
as §1

The subject of data set [7] is PC-3. Put plainly: Cytotoxicity against human PC3 cells after 72 hrs by alamar blue assay. Conditions: PC-3, 72 h. The data set is classed as functional, cell-based. In a few lines: as §1
Data set [8] deals with MCF7. The data set is described as follows: Cytotoxicity against human MCF7 cells at 100 uM after 72 hrs by alamar blue assay. It is filed as functional. Conditions: MCF7, 72 h. In a few lines:
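Single-concentration screen on MCF-7 breast cancer cells within the same human cell-line panel. Percent growth inhibition calculated at the one test concentration rather than as an IC50.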

The nature of data set [9]: Cytotoxicity against HEK cells at 100 uM after 72 hrs by alamar blue assay. It is filed as cell-based, HEK293. The conditions noted are these: human; for cytotoxicity at 72 h, 100 µM: HEK cells, read-out: INH. In a few lines: (§2)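 Non-cancer human cell lines, human embryonic kidney 293 (HEK 293) and neonatal foreskin fibroblasts (NFF), screened in parallel with a panel of five cancer lines. Growth inhibition is reported as percent inhibition at a single test concentration of 100.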

Data set [10] in a line: (§3) Cytotoxicity against human NFF at 100 uM after 72 hrs by alamar blue assay. The data set is classed as cell-based. The conditions noted are these: NFF cells, read-out: INH. Summed up: as §2
Data set [11] concerns NFF. The description is as §3. It is filed as cell-based. Conditions: nff, 72 h, 100 µM. In a few lines:
as §2

Usually pIC50 stands for the IC50 on a negative log10 scale, so that one unit is a factor of ten. Read a low pIC50 as a high IC50. What is called inhibition is how much of the control response was suppressed.

Each structure is given as a SMILES string. pIC50: −log10 of the molar value. Counter-ions that a name gives are not always drawn. Bounds are passed on as bounds.

Regarding `Oc1ccc2c(c1)-c1c3c(cc4c1[C@@H](C2)NCC4)OCO3`, the negative logarithm of the IC50 (pIC50) in data set [1] was 4.86; in data set [2] it was 4.56; in data set [3], 5.40; in data set [4], 4.22; in data set [5], 4.55; in data set [6] it was 4.37. Moreover, the pIC50 in [7] is 4.64.

Regarding `CN1CCc2cc3c(c4c2[C@H]1Cc1ccccc1-4)OCO3`, the pIC50 in [1] is 4.90; in [2] it was 4.75; in [3], 4.78; in [4], 4.80; in [5], 5.47; in data set [6], 4.82. The compound also showed a negative logarithm of the IC50 (pIC50) in data set [7] of 5.11.

With `COc1cc2c(cc1O)C[C@@H]1NCCc3cc4c(c-2c31)OCO4`, the pIC50 in data set [1] is 4.56; in data set [3], 4.55; in data set [5], 4.80; in [6] it was below 4.00; in data set [7], 4.44. The compound further registered an inhibition at 100 µM in [8] of 52%. Moreover, the cytotoxicity at 72 h, 100 µM in data set [9] amounted to 55%.

With `COc1cc2c(cc1O)C[C@@H]1NCCc3cc(O)c(OC)c-2c31`, the pIC50 in [1], in data set [2], in data set [3], in data set [4], in [5] and in [6] was below 4.00 in each case. For the same compound, the negative-log IC50 (pIC50) in data set [7] is below 4.00.

On to `COc1cc2c(cc1O)C[C@H]1c3c(cc(O)c(OC)c3-2)CCN1C`, for which the pIC50 in data set [1], in data set [2], in data set [3], in data set [4], in data set [5] and in data set [6] was below 4.00 each time. The pIC50 in [7] is below 4.00.

For the compound `COc1ccc2c(c1O)[C@H](Cc1ccc(O)cc1)NCC2`, the pIC50 in data set [1], in [2], in data set [3], in data set [4], in data set [5] and in [6] was below 4.00 each time. The same compound gave a pIC50 in data set [7] below 4.00.

As to `COc1ccc2c(c1O)[C@H](Cc1ccc(O)cc1)N(C)CC2`, the negative-log IC50 (pIC50) in data set [1], in [2], in data set [3], in data set [4], in data set [5] and in data set [6] was below 4.00 throughout. The same compound had a pIC50 in [7] below 4.00.

Consider `C[N@@+]1([O-])CCc2cc3c(c4c2[C@H]1Cc1ccccc1-4)OCO3` (stereo in doubt; 3), for which the negative-log IC50 (pIC50) in [1], in [2], in [3], in data set [5] and in [7] was below 4.00 in each case. Moreover, the cytotoxicity at 72 h, 100 µM in data set [10] was 83%; in data set [9], 61%.

Take `C[N@@+]1([O-])CCc2cc3c(c4c2[C@H]1Cc1ccccc1-4)OCO3.O=C(O)C(F)(F)F` (stereo in doubt; 4): the “inhibition (INH)” value stood at 66% in data set [11] and 49% in data set [9] (hek293, 72 h, 100 µM, 72 h).

With `CC(=O)O[C@H]1C(=O)[C@@]2(C)[C@H]([C@H](OC(=O)c3ccccc3)[C@]3(O)C[C@H](OC(=O)[C@H](O)[C@@H](NC(=O)c4ccccc4)c4ccccc4)C(C)=C1C3(C)C)[C@]1(OC(C)=O)CO[C@@H]1C[C@@H]2O` [PACLITAXEL], the negative logarithm of the IC50 (pIC50) in data set [2] was 8.36; in data set [3] it was 8.05; in data set [4], 8.41; in data set [5] it was 8.42; in data set [6] it was 8.33.

Consider `CC[C@]1(O)C[C@H]2CN(CCc3c([nH]c4ccccc34)[C@@](C(=O)OC)(c3cc4c(cc3OC)N(C=O)[C@H]3[C@@](O)(C(=O)OC)[C@H](OC(C)=O)[C@]5(CC)C=CCN6CC[C@]43[C@@H]65)C2)C1` [VINCRISTINE SULFATE], for which the negative logarithm of the IC50 (pIC50) was 8.54 in data set [1] and 7.96 in data set [7].

For the origin of these results see ChEMBL document CHEMBL1255528, “Chemical investigation of drug-like compounds from the Australian tree, Neolitseadealbata” (Bioorg Med Chem Lett, 2010).
